Assay results taken from ChEMBL document CHEMBL1149780, “Unsaturated fluoro-ketopyranosyl nucleosides: synthesis and biological evaluation of 3-fluoro-4-keto-beta-d-glucopyranosyl derivatives of N(4)-benzoyl cytosine and N(6)-benzoyl adenine” (Eur J Med Chem, 2008).

Columns and labels:
H4 [1] = test: Tumor selectivity index, CC50 for human H4 cells to CC50 for human Caco-2 cells; assay type: functional
H4 [2] = test: Tumor selectivity index, CC50 for human H4 cells to CC50 for human melanoma cells; assay type: functional
MCF7 [3] = test: Tumor selectivity index, CC50 for human H4 cells to CC50 for human MCF7 cells; assay type: functional
[4] = Ratio of CC50 for Caco-2 cells to IC50 for rotavirus infected human Caco2 cells assessed as inhibition of infectivity following virus attachment
Caco-2 [5] = test: Cytotoxicity against human Caco-2 cells after 72 hrs; assay type: functional; conditions: Caco-2, 72 h
Outline: (§1)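 Caco-2, H4 (normal intestinal), MCF-7 and skin melanoma cells seeded at 6 × 10^6 cells per plate, given 3-fold serial dilutions (top 0.5 mg/mL; DMSO below 0.1%), 37 °C, 72 h.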

H4 [6] = test: Cytotoxicity against human H4 cells after 72 hrs; assay type: functional; conditions: H4, 72 h; outline: as §1
MCF7 [7] = test: Cytotoxicity against human MCF7 cells after 72 hrs; assay type: functional; conditions: MCF7, 72 h; outline: as §1
[8] = Cytotoxicity against human melanoma cells after 72 hrs; assay type: functional; conditions: Melanoma cell; outline: as §1
Caco-2 [9] = test: Growth inhibition of human Caco-2 cells; assay type: functional, cell-based
Outline: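 Colony-formation assay: Caco-2 seeded at 10 cells/well in DMEM-10% FBS, given 3-fold dilutions (top 0.5 mg/mL), incubated 10 days at 37 °C. Colonies counted; colony number in treated (n = 2) vs control wells (n = 24) as %; IC50 from concentration-effect curve.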

Rotavirus = test: Antiviral activity against gastrointestinal rotavirus in human Caco-2 cells assessed as inhibition of infectivity following virus attachment; assay type: functional, organism-based
Outline: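 Caco-2 monolayers washed, exposed to rotavirus RF strain (1.5 TCID50/mL, 100 µL/well) for 1 h at 37 °C, 5% CO2; unbound virus washed off, then 3-fold serial compound dilutions added (top 0.5 mg/mL; DMSO below 0.1%).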

SMILES	Ratio (H4 [1])	Ratio (H4 [2])	Ratio (MCF7 [3])	Ratio CC50/IC50 [4]	CC50 (Caco-2 [5])	CC50 (H4 [6])	CC50 (MCF7 [7])	CC50 [8]	IC50 (Caco-2 [9])	IC50 (Rotavirus)
O=c1[nH]cc(F)c(=O)[nH]1 [FLUOROURACIL]	10	83.4	5	–	–	–	–	–	–	–
Cc1cn([C@H]2C[C@H](N=[N+]=[N-])[C@@H](CO)O2)c(=O)[nH]c1=O [ZIDOVUDINE]	–	–	–	2.5	56.1 µM	–	–	–	–	–
O=C(Nc1ncnc2ncn([C@H]3C=C(F)C(=O)[C@@H](COC(c4ccccc4)(c4ccccc4)c4ccccc4)O3)c12)c1ccccc1	25	84.1	84.1	0.04	31.9 µM	799 µM	9.5 µM	9.5 µM	1.1 µM	799 µM
